Data: ChEMBL document CHEMBL3244046, “Cardenolide analogues. 7. Synthesis and biological activity of some new steroidal guanylhydrazones” (J Med Chem, 1978)
Activity calls are given as the source filed them.

Tests used:
Cavia porcellus [1] = species on record: Cavia porcellus; experiment: Inhibition of Na(+)/K(+) ATPase-mediated phosphohydrolase activity in guinea pig myocardium at 5 X 10^-5 M after 30 mins relative to control; format: tissue-based
Outline: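 Crude membranes from guinea pig myocardium (5-10 units activity; unit = µmol Pi liberated/mg protein/h) incubated 37 °C, 30 min. Substrate consumption under 15% without drug. Dose-response curves over 10⁻⁸–10⁻⁴ M, duplicate determinations; values read from curves.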

Left cardiac atrium [2] = experiment: Inotropic activity in guinea pig left atrium assessed as change in isometric force of contraction at 5 X 10^-5 M relative to control; format: functional, Cavia porcellus
Outline: (§1)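 Guinea pig left auricle in Krebs-Henseleit, 32 °C, gassed O2/5% CO2, resting tension about 1 g. Paced with 10-ms rectangular pulses at 100/min, voltage 20% above threshold. Cumulative dose-response curves up to 10⁻⁴ M. Isometric contraction changes computed against control atria.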

Left cardiac atrium [3] = experiment: Negative inotropic activity in guinea pig left atrium assessed as isometric force of contraction at 10^-8 to 10^-4 M relative to control; format: functional, tissue-based; conditions: Cavia porcellus; outline: as §1
Cavia porcellus [4] = species on record: Cavia porcellus; experiment: Inhibition of ouabain-insensitive Mg(2+)-ATPase-mediated phosphohydrolase activity in guinea pig myocardium at 5 X 10^-5 M after 30 mins relative to control; format: tissue-based
Outline: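 Guinea pig myocardial crude membranes (5-10 units; µmol Pi/mg protein/h), assayed without Na+ and K+ (ouabain-insensitive activity), with and without drug, 37 °C for 30 min. Substrate use under 15% in drug-free controls. Drug tested 10⁻⁸–10⁻⁴ M in duplicate; values taken from dose-response curves.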

Cavia porcellus [5] = species on record: Cavia porcellus; experiment: Inhibition of ouabain-insensitive Mg(2+)-ATPase-mediated phosphohydrolase activity in guinea pig myocardium at 1 X 10^-5 M after 30 mins relative to control; format: tissue-based
Outline: (§2)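 Guinea pig myocardial crude membranes were incubated 30 min at 37 °C without Na⁺ and K⁺. Ouabain-insensitive Mg²⁺-ATPase activity was measured as inorganic phosphate released (µmol/mg protein/h), with and without drug. Substrate use stayed under 15%. Dose-response curves covered 10⁻⁸–10⁻⁴ M, run in duplicate, and values were taken from the curves.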

Left cardiac atrium [6] = experiment: Toxicity in guinea pig left atrium assessed as tissue arrest at 5 X 10^-5 M relative to control; format: tissue-based, Cavia porcellus; conditions: 50 µM
Outline: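 Electrically paced guinea pig left auricle (Krebs-Henseleit, 32 °C, O₂/5% CO₂, about 1 g resting tension, 10-ms pulses at 100/min, 20% above threshold) given cumulative drug doses up to 10⁻⁴ M. Toxicity was scored as tissue arrest, which follows the inflection of the dose-response curve.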

Left cardiac atrium [7] = experiment: Inotropic activity in guinea pig left atrium assessed as change in isometric force of contraction at 1 X 10^-5 M relative to control; format: functional, Cavia porcellus
Outline: (§3)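 Guinea pig left auricle in Krebs-Henseleit at 32 °C, gassed with O₂/5% CO₂ under about 1 g resting tension. Pacing used 10-ms rectangular pulses at 100/min and 20% above threshold voltage. Change in isometric contraction was referenced to control atria. Cumulative dose-response curves ran up to 10⁻⁴ M.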

Cavia porcellus [8] = species on record: Cavia porcellus; experiment: Inhibition of Na(+)/K(+) ATPase-mediated phosphohydrolase activity in guinea pig myocardium at 1 X 10^-5 M after 30 mins relative to control; format: tissue-based
Outline: (§4)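 Crude guinea pig myocardial membrane preparation (5-10 units each enzyme; µmol Pi/mg protein/h), incubated 37 °C for 30 min. Substrate consumption stayed below 15%. Dose-response curves spanned 10⁻⁸–10⁻⁴ M in duplicate, and values were read from the curves.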

Left cardiac atrium [9] = experiment: Inotropic activity in guinea pig left atrium assessed as change in isometric force of contraction at 2 X 10^-6 M relative to control; format: functional, Cavia porcellus; outline: as §3
Cavia porcellus [10] = species on record: Cavia porcellus; experiment: Inhibition of Na(+)/K(+) ATPase-mediated phosphohydrolase activity in guinea pig myocardium at 2 X 10^-6 M after 30 mins relative to control; format: tissue-based; outline: as §4
Cavia porcellus [11] = species on record: Cavia porcellus; experiment: Inhibition of ouabain-insensitive Mg(2+)-ATPase-mediated phosphohydrolase activity in guinea pig myocardium at 2 X 10^-6 M after 30 mins relative to control; format: tissue-based; outline: as §2

SMILES | inhibition (Cavia porcellus [1]) | Activity (Left cardiac atrium [2]) | Activity (Left cardiac atrium [3]) | Imax (Cavia porcellus [4]) | inhibition (Cavia porcellus [4]) | further results
C[C@]12CC[C@H]3[C@@H](CCC4=C[C@@H](O)CC[C@@]43C)[C@@H]1CC[C@@H]2/C=N\NC(=N)N | 54% | -18% | Active | 30% |  | 
C[C@]12CC[C@H](O)C[C@@H]1CC[C@@H]1[C@@H]2CC[C@]2(C)[C@@H](/C=N\NC(=N)N)CC[C@@H]12 | 40% | -50% | Active | 43% |  | 
C[C@]12CC[C@H](O)C[C@H]1CC[C@@H]1[C@@H]2CC[C@]2(C)[C@@H](/C=N\NC(=N)N)CC[C@@H]12 | 55% | -45% | Active |  | 55% | 
C[C@]12CC[C@H](O)C[C@H]1CC[C@@H]1[C@@H]2CC[C@]2(C)[C@@H](/C=N\NC(=N)N)CC[C@]12O | 53% |  |  |  | 0% | inhibition (Cavia porcellus [5]): 0%; Activity (Left cardiac atrium [6]): Toxic; Activity (Left cardiac atrium [7]): 120%; inhibition (Cavia porcellus [8]): 20%
C[C@]12CC[C@H](O)C[C@H]1CC[C@@H]1[C@@H]2CC[C@]2(C)[C@@H](C3=CC(=O)OC3)CC[C@]12O [DIGITOXIGENIN] |  |  |  |  |  | Activity (Left cardiac atrium [9]): 130%; inhibition (Cavia porcellus [10]): 60%; inhibition (Cavia porcellus [11]): 0%
C[C@]12CC[C@@H](O)C[C@H]1CC[C@@H]1[C@@H]2CC[C@]2(C)[C@@H](/C=N\NC(=N)N)CC[C@@H]12 | 37% | -10% | Active |  | 45% | 
